Reference: ChEMBL document CHEMBL4011621, “A Novel Series of Highly Potent Small Molecule Inhibitors of Rhinovirus Replication” (J Med Chem, 2017)
Calls of active or inactive are those of the source. The rule behind the calls is not given here.

Experiments:
[1] = Selectivity index, ratio of CC50 for human H1HeLa cells to EC50 for Human rhinovirus B14 infected in human H1HeLa cells; format: toxicity, cell-based; conditions: read-out: Ratio CC50/EC50
In short: (§1)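 H1HeLa cells plated 2 d ahead; virus plus compound (equal volumes) incubated 33 °C, 3 d, CO2. MTT 1 h at 37 °C, A540/A690. Survival scaled between uninfected untreated (100%) and virus-only (0%) wells to give EC50. CC50 = 50% cell death by MTT in H1HeLa. SI = CC50/EC50; at least three independent experiments.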

Poliovirus 3 = assay: Antiviral activity against Human poliovirus 3 infected in human HeLa cells assessed as protection against virus induced cytopathic effect after 2 days by MTT assay; format: functional, cell-based; conditions: Enterovirus C, 48 h
In short: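 HeLa cells; MTT-based CPE reduction. Virus and compound added in equal volumes, incubated 37 °C for 2 d in CO2. Supernatant removed, MTT 1 h at 37 °C, formazan dissolved, absorbance 540 nm (690 nm reference). Uninfected untreated wells = 100% survival, virus-only = 0%. EC50 = 50% inhibition; means ± SD, three experiments.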

[2] = Cytotoxicity aganist human HeLa cells assessed as decrease in cell viability after 2 days by MTT assay; format: cell-based
[3] = Selectivity index, ratio of CC50 for human HeLa cells to EC50 for human poliovirus 3 infected in human HeLa cells; format: toxicity, cell-based; conditions: read-out: Ratio CC50/EC50
In short: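 SI = CC50/EC50 in HeLa cells. CC50 = 50% cell death by MTT. EC50 = 50% inhibition of PV3 CPE by MTT after 2 d at 37 °C, survival scaled to uninfected (100%) and virus-only (0%) wells. At least three independent experiments.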

rhinovirus A21 = assay: Antiviral activity against Human rhinovirus A21 infected in human H1HeLa cells assessed as protection against virus induced cytopathic effect after 3 days by MTT assay; format: functional, cell-based; conditions: Rhinovirus A, H1-HeLa, 72 h
In short: (§2)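 CPE-reduction assay in H1HeLa cells plated 2 d before. Equal volumes of virus and compound were added and held at 33 °C for 3 d under CO2. Supernatant was removed, then MTT was added for 1 h at 37 °C. Formazan was dissolved and read at 540 nm against a 690 nm reference. Survival was scaled between uninfected untreated wells (100%) and virus-only wells (0%); mean ± SD, three experiments.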

[4] = Cytotoxicity against human H1HeLa cells assessed as decrease in cell viability after 3 days by MTT assay; format: cell-based, H1-HeLa
[5] = Antiviral activity against Human rhinovirus A71 infected in human H1HeLa cells assessed as protection against virus induced cytopathic effect after 3 days by MTT assay; format: functional, cell-based; conditions: Rhinovirus A, H1-HeLa, 72 h; in short: as §2
[6] = Selectivity index, ratio of CC50 for human H1HeLa cells to EC50 for Human rhinovirus A21 infected in human H1HeLa cells; format: toxicity, cell-based; conditions: read-out: Ratio CC50/EC50; in short: as §1
[7] = Selectivity index, ratio of CC50 for human H1HeLa cells to EC50 for Human rhinovirus A71 infected in human H1HeLa cells; format: toxicity, cell-based; conditions: read-out: Ratio CC50/EC50; in short: as §1
rhinovirus B14 [8] = assay: Antiviral activity against Human rhinovirus B14 infected in human H1HeLa cells assessed as protection against virus induced cytopathic effect after 3 days by MTT assay; format: functional, cell-based; conditions: Rhinovirus B, H1-HeLa, 72 h
rhinovirus B14 [9] = assay: Antiviral activity against Human rhinovirus B14 harboring VP1 A150V/E276K double mutant infected in human HeLa Rh cells assessed as protection against virus induced cytopathic effect after 3 days by MTT assay; format: functional, cell-based
rhinovirus B14 [10] = assay: Antiviral activity against Human rhinovirus B14 infected in H1HeLa cells assessed as decrease in viral dsRNA at 6 times EC50 treated every 1 hr for 9 hrs after infection by DAPI staining based immunofluorescence assay; format: functional, cell-based
In short: (§3)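 Cells were infected with hRV type 14 or type 16 at MOI 1. Compound was given 1 h before infection, at infection (0 h), or at later hourly time points. At 9 h post-infection, cells were fixed in ice-cold methanol–acetone 3:1 and stained with anti-dsRNA antibody (J2), an Alexa Fluor 488 anti-mouse secondary and DAPI, then imaged. Infected-cell count over total nuclei was expressed as % of untreated virus control; mean ± SD, three experiments.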

[11] = Cytotoxicity against human HeLa Rh cells assessed as decrease in cell viability after 3 days by MTT assay; format: cell-based
rhinovirus A16 [12] = assay: Antiviral activity against Human rhinovirus A16 infected in human H1HeLa cells assessed as protection against virus induced cytopathic effect after 3 days by MTT assay; format: functional, cell-based; conditions: Rhinovirus A, H1-HeLa, 72 h; in short: as §2
rhinovirus A16 [13] = assay: Antiviral activity against Human rhinovirus A16 infected in H1HeLa cells assessed as decrease in viral dsRNA at 6 times EC50 treated simultaneously with infection by DAPI staining based immunofluorescence assay; format: functional, cell-based; in short: as §3
rhinovirus B14 [14] = assay: Antiviral activity against Human rhinovirus B14 harboring VP1 C199Y mutant infected in human HeLa Rh cells assessed as protection against virus induced cytopathic effect after 3 days by MTT assay; format: functional, cell-based
rhinovirus B14 [15] = assay: Antiviral activity against Human rhinovirus B14 infected in H1HeLa cells assessed as decrease in viral dsRNA at 6 times EC50 treated simultaneously with infection by DAPI staining based immunofluorescence assay; format: functional, cell-based; in short: as §3
rhinovirus B14 [16] = assay: Antiviral activity against Human rhinovirus B14 infected in H1HeLa cells assessed as decrease in viral dsRNA at 6 times EC50 treated 1 hr prior to infection by DAPI staining based immunofluorescence assay; format: functional, cell-based; in short: as §3
rhinovirus A16 [17] = assay: Antiviral activity against Human rhinovirus A16 infected in H1HeLa cells assessed as decrease in viral dsRNA at 6 times EC50 treated every 1 hr for 9 hrs after infection by DAPI staining based immunofluorescence assay; format: functional, cell-based; in short: as §3
rhinovirus A16 [18] = assay: Antiviral activity against Human rhinovirus A16 infected in H1HeLa cells assessed as decrease in viral dsRNA at 6 times EC50 treated 1 hr prior to infection by DAPI staining based immunofluorescence assay; format: functional, cell-based; in short: as §3

| Structure (SMILES) | selectivity ratio [1] | EC50 (Poliovirus 3) | CC50 at 48 h [2] | selectivity ratio [3] | EC50 (rhinovirus A21) | CC50 at 72 h [4] | EC50 [5] | selectivity ratio [6] | selectivity ratio [7] | EC50 (rhinovirus B14 [8]) | EC50 (rhinovirus B14 [9]) | Activity (rhinovirus B14 [10]) | CC50 at 72 h [11] | EC50 (rhinovirus A16 [12]) | Activity (rhinovirus A16 [13]) | EC50 (rhinovirus B14 [14]) | Activity (rhinovirus B14 [15]) | Activity (rhinovirus B14 [16]) | Activity (rhinovirus A16 [17]) | Activity (rhinovirus A16 [18]) |
| --- | --- | --- | --- | --- | --- | --- | --- | --- | --- | --- | --- | --- | --- | --- | --- | --- | --- | --- | --- | --- |
| CNC(=O)c1cc(Oc2ccc3c(C)c(C(=O)OCC(C)C)sc3c2)ccn1 | 3.6 | 2000 nM | 28200 nM | 14 | 1500 nM | 36600 nM | 380 nM | 24 | 96 | 10100 nM |  |  |  |  |  |  |  |  |  |  |
| CCOC(=O)c1cc2ccc(Oc3ccnc(C(=O)NC)c3)cc2s1 | > 1.7 | 64300 nM | > 100000 nM | > 1.6 | 1200 to 1300 nM | > 100000 nM | 19 nM | > 77 | > 5300 | 24600 to 58400 nM |  |  |  |  |  |  |  |  |  |  |
| CCOC(=O)c1sc2cc(Oc3ccnc(C(=O)NC)c3)ccc2c1C | 30 | 93 nM | > 100000 nM | > 1100 | 290 nM | 50900 nM | 340 nM | 180 | 150 | 1700 nM |  |  |  |  |  |  |  |  |  |  |
| CNC(=O)c1cc(Oc2ccc3ccc(C(=O)OC)cc3c2)ccn1 | 4.9 | 44 nM | 33800 nM | 770 | 2000 nM | 53500 nM | 1600 nM | 27 | 33 | 11000 nM |  |  |  |  |  |  |  |  |  |  |
| CNC(=O)c1cc(Oc2ccc3ccc(C(=O)OC(C)C)cc3c2)ccn1 | 7.7 | 10 nM | 8700 nM | 870 | 480 nM | 13800 nM | 19 nM | 29 | 730 | 1800 nM |  |  |  |  |  |  |  |  |  |  |
| CCOC(=O)c1ccc2ccc(Oc3ccnc(C(=O)NC)c3)cc2c1 | 9.9 | 9.5 nM | 13200 nM | 1400 | 270 nM | 20800 nM | 48 nM | 77 | 430 | 2100 nM |  |  |  |  |  |  |  |  |  |  |
| CCCOC(=O)c1sc2cc(Oc3ccnc(C(=O)NC)c3)ccc2c1C | 13 | 710 nM | 57100 nM | 80 | 330 nM | 37400 nM | 64 nM | 110 | 580 | 2900 nM |  |  |  |  |  |  |  |  |  |  |
| CNC(=O)c1cc(Oc2ccc3c(C)c(C(=O)OC(C)C)sc3c2)ccn1 | 220 | 63 nM | 9600 nM | 150 | 78 nM | 18100 nM | 15 nM | 230 | 1200 | 70 to 83 nM | 264 nM | inactive | > 3000 nM | 230 nM | Active | 2370 nM | Active | Active | inactive | Active |
